High-throughput results: PubChem BioAssay, several laboratories
An excerpt weighted towards active compounds, which were near 0.95% of everything screened.
HNF4A DNA FP = change in binding of human HNF4 alpha to DNA | P41235 | HNF4a-FITC DNA binding, fluorescence polarization, 1 h | activity change, % at 10 µM | hit rate 0.3% among 360,000; in the data active = activity change above about 30%, passing the limit was not always enough
ASAP1 GAP inh = ASAP1 ArfGAP inhibition; ASAP1-stimulated ARF1 GTP hydrolysis, GDP FP detection; AID 624377; inhibition, % at 16.5 µM; hit rate 0.19% among 360,000; Q9ULH1; in the data active = inhibition above about 25%;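 also: 0% = vehicle with enzyme and substrate and 100% = no enzyme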
Target sequence (Q9ULH1 325-724 limits assumed): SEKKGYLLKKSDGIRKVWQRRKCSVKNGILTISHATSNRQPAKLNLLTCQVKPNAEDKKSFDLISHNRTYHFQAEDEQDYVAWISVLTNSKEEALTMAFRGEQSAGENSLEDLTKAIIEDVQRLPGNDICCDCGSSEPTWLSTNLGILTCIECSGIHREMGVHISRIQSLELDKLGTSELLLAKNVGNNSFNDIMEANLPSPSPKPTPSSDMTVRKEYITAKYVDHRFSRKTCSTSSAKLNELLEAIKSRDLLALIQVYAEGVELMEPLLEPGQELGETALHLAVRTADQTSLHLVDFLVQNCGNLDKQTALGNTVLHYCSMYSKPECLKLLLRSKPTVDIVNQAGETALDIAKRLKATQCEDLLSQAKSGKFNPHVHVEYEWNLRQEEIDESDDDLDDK
CSN inh = blocks human CSN-mediated cullin deneddylation. Purified CSN, SCF-Nedd8-OG deneddylation, fluorescence polarization. hit rate 0.38% among 360,000. inhibition, % at 12.5 µM;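 active = pattern-corrected inhibition above about 35%, with an unprinted fluorescence ratio check between 0.5 and 1.5, limit read from the data, passing the limit was not always enough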;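 also: 0% = enzyme with substrate and 100% = substrate without enzyme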
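Assay system: HEK293T-derived human Csn5 enzyme; quantity: 0.24 nM enzyme; medium: Tris/NaCl/DTT buffer, pH 7.5; also added: substrate SCFSkp2-Nedd8OG, 10 nM; doses: 12.5 µM compound; schedule: 90 min reaction at room temperature; signal: FP; read-out: % inhibition of substrate cleavage by Csn5; benchmarks: substrate-only high control, full reaction low control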
ARFGAP1 inhibitor = inhibitors of rat ARFGAP1; hit rate 0.26% among 360,000; AID 651572; inhibition, % at 16.5 µM; Arfgap1-stimulated ARF1 GTP hydrolysis, GDP FP detection; Q62848;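 active = inhibition above a per-plate limit, mean inhibition of low control wells plus 3 SD, cut at about 25% in these data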;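 also: 0% = DMSO wells with enzyme and 100% = wells lacking Arfgap1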
Target sequence (Q62848 1-136 limits assumed): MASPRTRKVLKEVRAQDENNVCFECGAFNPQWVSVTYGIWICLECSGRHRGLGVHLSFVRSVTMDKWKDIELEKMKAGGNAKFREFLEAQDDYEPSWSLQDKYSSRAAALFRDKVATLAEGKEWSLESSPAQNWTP
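Material: rat Arfgap1 catalytic domain, aa 1-136; also added: human ARF1(Δ1-17)-GTP substrate; compound dosing: one concentration, 16.5 µM, DMSO 1.26%; incubation: GTP hydrolysis reaction 2 h at 25 °C; measured by: Tracer-displacement fluorescence polarization with EDTA stop, 620/688 nm; evaluation: % inhibition from polarization; repeats: one replicate per compound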
Starred values were filed as active, the others as inactive; . = no result shown; ! = a repeat was not active.

SMILES	HNF4A DNA FP	ASAP1 GAP inh	CSN inh	ARFGAP1 inhibitor
CCOC(=O)C1CCCN(Cc2nc3ccc([N+](=O)[O-])cc3c(=O)n2-c2ccc(OC)cc2OC)C1 (stereo not drawn)	37*	0	4	-8
COc1ccccc1CCn1cnc(C)c1CC(C)C	3	11	62*	-8
CC1OC(CC(=O)O)CC2=C1C(=O)c1c(O)cccc1C2=O (stereo not drawn)	-1	47*	7	-18
COC1=C/C(=C/c2c(N)n3c(nc2=O)sc2cc(S(C)(=O)=O)ccc23)C=CC1=O	96*	4	116	6
COc1ccc2c(c1)C(c1ccc(C)o1)=NNC(c1ccccc1)=N2	1	7	-3	-7
COc1ccc2nc(C)cc(SCC(=O)N/N=C/c3c(OC)ccc4ccccc34)c2c1	17	8	44*	3
O=C(N/N=C/c1cccnc1)c1cc2ccccc2o1	1	1	-5	18
CC(C)Cc1nnc(NC(=O)CSc2nc(O)c(-c3ccccc3)c(=O)[nH]2)s1	3	-3	-2	17
N#Cc1ccccc1CSc1ncccc1C(=O)O	-3	1	-1	7
Cc1ccnc2nc(C(=O)OCC(=O)c3ccc(NC(=O)CC(C)C)cc3)nn12	3	-1	1	-9
C=CCn1c(=O)/c(=C/c2ccc(O)cc2)s/c1=C(/C#N)c1nnc2n1CCCCC2	80*	3	97*	2
Cc1ccc(S(=O)(=O)N2CCOCC2)cc1NC(=O)CN(C)CC(=O)Nc1cccc(F)c1	1	-5	-2	1
CN1/C(=C/C=C/c2n(C)c3cc([N+](=O)[O-])c([N+](=O)[O-])cc3[n+]2C)C(C)(C)c2ccccc21	95*	9	11	14
COc1ccccc1N1CCN(C(=O)c2ccc3noc(-c4ccccc4)c3c2)CC1	3	-8	3	1
COC(=O)[C@@]12C[C@@H](CC(=O)N3CCN(C(=O)C4CC4)CC3)C(=O)N(Cc3ccc4c(c3)OCO4)C1=CCC(C)(C)C2	-2	4	2	14
CC(C(=O)O)N1C(=O)CSC1=S (stereo not drawn)	88*	11	4	-2
N#C/C(=C/C1=C(N2CCOCC2)C(=C/c2ccccc2)/CC1)C(=O)Nc1ccccc1F	84	-10	58*	10
CC(=O)c1cc(NC(=O)c2ccc(C)cc2)c(=O)oc1/C=C/N(C)C	96*	16	61*	3
COC(=O)N1Cc2ccnnc2CC1c1ccccc1-c1ccccc1 (stereo not drawn)	.	8	.	-7
COc1ccc(CN2CC[C@@H]3CN(C(C)=O)[C@H](c4ccccc4Br)C[C@@H]32)cc1	1	13	161*	-6
CN1CCN(c2nc(-c3cccnc3)nc3ccccc23)CC1	-2	-9	-1	4
Oc1c(C=C2N=c3ccccc3=N2)sc(=S)n1-c1ccc(F)cc1	39*!	4	-5	7
Cc1cc(C(=O)CCC(=O)N(C)CC(=O)Nc2c(Cl)cccc2Cl)c(C)s1	4	2	90*	-3
O=C1N/C(=N/NC(=O)c2cccc3ccccc23)S/C1=C\c1ccccc1OCc1ccccc1	-11	-10	6	-20
O=C(CSc1nc2sc3c(c2c(=O)n1-c1ccccc1)CCCC3)N/N=C/c1ccccc1C(=O)O	-1	.	50*	.
SMILES	HNF4A DNA FP	ASAP1 GAP inh	CSN inh	ARFGAP1 inhibitor
CC1=NN(c2ccccc2)C(=O)/C1=C\c1ccc(Oc2ccc([N+](=O)[O-])cc2[N+](=O)[O-])cc1	-2	13	2	25*
CCOC(=O)Cn1nnc(-c2ccccc2)n1	0	1	1	1
Cc1ccc(C(=O)NC(=S)Nc2ccc(-c3ccc(CO)o3)cc2)cc1	4	2	10	14
O=C(CNC(=S)N(Cc1ccccc1)Cc1ccccc1F)NCCc1ccccc1	3	-7	-3	2
Cc1ccc(-c2nn(-c3ccccc3)cc2C=C2SC(=S)N(CCS(=O)(=O)O)C2=O)cc1	-29	-9	47*	-40
OC(c1ccccc1)c1ncc(-c2ccc(C(F)(F)F)cc2)[nH]1 (stereo not drawn)	1	-15	-1	-7
Cc1ccc(CNC(=O)c2cccc3c2C(=O)c2ccc(N4CCOCC4)cc2S3(=O)=O)cc1	29	2	3	-12
COC(=O)c1ccc2c(c1)NC(=O)C(N(CC(C)C)CC(C)C)S2 (stereo not drawn)	47*	3	-3	1
O=C(NCc1ccccc1)C(c1cc2ccccc2o1)n1c(=O)c(-c2ccco2)nc2ccccc21 (stereo not drawn)	37*	-8	28	6
Cc1cc(OC(C)C(=O)NCc2cccnc2)c2c(C)cc(=O)oc2c1 (stereo not drawn)	1	0	2	9
CN1CCc2c(sc3c2C(=O)NC(c2ccc(-c4cccc(Cl)c4)o2)N3)C1 (stereo not drawn)	71*	.	44*	.
CCN1C(=O)c2cccc3c(NC(=O)c4ccc5c(c4)OCCO5)ccc1c23	60*	-14	20	-5
O=C1/C(=C\c2ccco2)SC(=S)N1c1ccc(O)cc1	2	3	7	2
COc1nc(Nc2nc3ccccc3c(=O)[nH]2)nc2ccc(C)cc12	275*	15	8	8
O=C1NC(=Nc2ccc(O)cc2)S/C1=C/c1ccco1	0	-6	5	9
COCCCNc1nc(N)c([N+](=O)[O-])c(NC2CCCCC2)n1	4	10	1	4
COc1cc2oc(=O)cc(CN3CCOCC3)c2cc1Cl	1	6	118*	-5
COC(=O)c1ccc(Nc2cc(C)nc(-c3ccccc3O)n2)cc1	37*	12	2	7
CCCN1CCCCC(NC(=O)c2ccccc2C)C1=O (stereo not drawn)	.	-1	.	14
CCCC(C)c1nc(C(N)=O)c2[nH]c(=O)n(-c3ccc(OC)c(OC)c3)c2n1 (stereo not drawn)	-1	-8	2	-12
CCCCn1cc(SCC(=O)O)c2ccccc21	-5	-11	59*	-8
CC(C)OCCCNC(=O)c1c(N)n(/N=C/c2cccs2)c2nc3ccccc3nc12	4	-1	41*	-9
COc1cc(/C=C2\SC(N)=NC2=O)cc(Cl)c1O	29	3	27	1
COc1ccc(CNC(=O)C(=O)NC2CC(C)(C)NC(C)(C)C2)cc1	138*	-6	4	-5
O=C(NCc1ccccc1Cl)c1cccc(NC2=NC3CS(=O)(=O)CC3S2)c1 (stereo not drawn)	2	4	2	3
Cc1ccc2nc(-c3cccc(Cl)c3)c(Cc3ccsc3)n2c1	.	4	.	-5
COC(=O)c1cc2c(c3c4cc(C)ccc4n(S(=O)(=O)c4ccc(OC)cc4)c13)C(=O)N(Cc1ccc(C(F)(F)F)cc1)C2	.	-4	.	-5
C(=Cc1c[nH]c2ccccc12)c1ccc2ccccc2n1	37*	0	10	9
CCOC(=O)c1c(NC(=O)Cc2ccccc2)sc2c1CCN(C)C2	-3	3	2	6
